In series [1] the target is Macrophage-stimulating protein receptor (Homo sapiens) (UniProt Q04912). Put plainly: Inhibition of recombinant human RON (983 to end residues) at 1 uM using GGMEDIYFEFMGGKKK as substrate incubated for 40 mins in presence of [gamma-33P]-ATP by scintillation counting method relative to control.
Series [2] is described as follows: Toxicity in BALB/c mouse assessed as effect on blood parameter by measuring eosinophils content at 40 mg/kg, po administered once two days for 4 times by hematology analyzer. The conditions noted are these: in vivo.
Series [3] deals with Casein kinase I isoform gamma-2 (Homo sapiens) (UniProt P78368). Put plainly: Inhibition of recombinant human CK1gamma2 (18 to end residues) at 1 uM using KRRRALS(p)VAS as substrate incubated for 40 mins in presence of [gamma-33P]-ATP by scintillation counting method relative to control. The procedure, abridged:
(§1)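 Kinase panel profiling at 1 μM performed by Eurofins KinaseProfiler; percent inhibition reported as mean of two independent experiments.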

The nature of series [4]: Toxicity in BALB/c mouse assessed as effect on blood parameter by measuring RBC content at 40 mg/kg, po administered once two days for 4 times by hematology analyzer. The conditions noted are these: in vivo.
Series [5] concerns the target Serine/threonine-protein kinase ULK1 (Homo sapiens) (UniProt O75385). Put plainly: Inhibition of recombinant human ULK1 (1 to 314 residues) at 1 uM using casein as substrate incubated for 40 mins in presence of [gamma-33P]-ATP by scintillation counting method relative to control. The procedure, abridged: (§2)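 Tested at a single 1 uM in an outsourced commercial kinase-profiling panel, read as percent inhibition. Each value is the mean of two independent experiments.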

Series [6] is described as follows: AUC (0 to t) in Sprague-Dawley rat at 10 mg/kg, iv by HPLC-MS analysis. Format: ADME, organism-based. The settings on record: in vivo. Put shortly: (§3)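 Rats fitted with jugular vein catheters for serial blood sampling. Compound dissolved in saline with 5% (v/v) DMSO and given as a single 10 mg/kg dose iv or po after an overnight fast, n = 5 per group. Plasma isolated at once and measured by HPLC with tandem MS detection. Parameters derived by noncompartmental fitting.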

Series [7] is described as follows: AUMC (0 to t) in Sprague-Dawley rat at 10 mg/kg, iv by HPLC-MS analysis. Type of series: ADME, organism-based. The conditions noted are these: in vivo. Put shortly:
as §3

Series [8] addresses Aurora kinase A (Homo sapiens) (UniProt O14965). Nature of the series: Inhibition of recombinant full length human Aurora A at 1 uM using LRRASLG as substrate incubated for 40 mins in presence of [gamma-33P]-ATP by scintillation counting method relative to control. The procedure, abridged:
as §1

Series [9] deals with Dual specificity protein kinase TTK (Homo sapiens) (UniProt P33981). Nature of the series: Inhibition of recombinant human full length TTK at 1 uM using MBP as substrate incubated for 40 mins in presence of [gamma-33P]-ATP by scintillation counting method relative to control.
The target of series [10] is MAP kinase-activated protein kinase 2 (Homo sapiens) (UniProt P49137). Nature of the series: Inhibition of recombinant human MAPKAPK2 (46 to end residues) at 1 uM using KKLNRTLSVA as substrate incubated for 40 mins in presence of [gamma-33P]-ATP by scintillation counting method relative to control.
MAP kinase-activated protein kinase 2 (Homo sapiens), sequence (P49137 whole entry, looked up): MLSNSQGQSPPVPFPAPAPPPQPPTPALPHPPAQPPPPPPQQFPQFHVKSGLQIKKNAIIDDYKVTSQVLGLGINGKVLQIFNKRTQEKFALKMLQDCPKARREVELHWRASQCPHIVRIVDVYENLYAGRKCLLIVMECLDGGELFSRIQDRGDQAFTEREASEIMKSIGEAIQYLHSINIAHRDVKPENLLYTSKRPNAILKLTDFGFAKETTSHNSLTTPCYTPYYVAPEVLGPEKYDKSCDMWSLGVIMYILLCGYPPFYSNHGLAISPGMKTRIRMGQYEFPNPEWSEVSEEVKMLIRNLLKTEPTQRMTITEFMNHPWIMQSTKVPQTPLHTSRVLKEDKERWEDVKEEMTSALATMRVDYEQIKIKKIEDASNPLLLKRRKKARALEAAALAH
The target in series [11] is Serine/threonine-protein kinase 32A (Homo sapiens) (UniProt Q8WU08). Put plainly: Inhibition of recombinant human full length STK32A at 1 uM using casein as substrate incubated for 40 mins in presence of [gamma-33P]-ATP by scintillation counting method relative to control. The procedure, abridged:
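Single-point inhibition at 1 uM measured in a commercial kinase profiling panel (KinaseProfiler); each value is the mean of two independent experiments.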

Series [12] deals with Receptor tyrosine-protein kinase erbB-4 (Homo sapiens) (UniProt Q15303). Nature of the series: Inhibition of recombinant human ERBB4 (706 to 991 residues) at 1 uM using poly (Glu, Tyr) 4:1 as substrate incubated for 40 mins in presence of [gamma-33P]-ATP by scintillation counting method relative to control. The procedure, abridged: as §2
Series [13] concerns the target DNA-dependent protein kinase catalytic subunit (Homo sapiens) (UniProt P78527). Nature of the series: Inhibition of recombinant human full length DNA-PK at 1 uM using GST-cMyc-p53 as substrate incubated for 40 mins in presence of [gamma-33P]-ATP by scintillation counting method relative to control.
Series [14] has as its target Phosphatidylinositol 4-phosphate 3-kinase C2 domain-containing subunit alpha (Homo sapiens) (UniProt O00443). Nature of the series: Inhibition of recombinant human PI3KC2alpha (299 to end residues) at 1 uM using phosphatidylinositol as substrate incubated for 40 mins in presence of [gamma-33P]-ATP by scintillation counting method relative to control. Put shortly:
as §2

Series [15] has as its target Platelet-derived growth factor receptor alpha (Homo sapiens) (UniProt P16234). Nature of the series: Inhibition of recombinant human PDGFRalpha (550 to end residues) at 1 uM using poly(Glu, Tyr) 4:1 as substrate incubated for 40 mins in presence of [gamma-33P]-ATP by scintillation counting method relative to control. The procedure, abridged:
as §2

The target of series [16] is Serine/threonine-protein kinase WNK3 (Homo sapiens) (UniProt Q9BYP7). Put plainly: Inhibition of recombinant human WNK3 (1 to 434 residues) at 1 uM using myelin basic protein as substrate incubated for 40 mins in presence of [gamma-33P]-ATP by scintillation counting method relative to control.
Serine/threonine-protein kinase WNK3 (Homo sapiens), sequence (Q9BYP7 whole entry, the tested form may be a part): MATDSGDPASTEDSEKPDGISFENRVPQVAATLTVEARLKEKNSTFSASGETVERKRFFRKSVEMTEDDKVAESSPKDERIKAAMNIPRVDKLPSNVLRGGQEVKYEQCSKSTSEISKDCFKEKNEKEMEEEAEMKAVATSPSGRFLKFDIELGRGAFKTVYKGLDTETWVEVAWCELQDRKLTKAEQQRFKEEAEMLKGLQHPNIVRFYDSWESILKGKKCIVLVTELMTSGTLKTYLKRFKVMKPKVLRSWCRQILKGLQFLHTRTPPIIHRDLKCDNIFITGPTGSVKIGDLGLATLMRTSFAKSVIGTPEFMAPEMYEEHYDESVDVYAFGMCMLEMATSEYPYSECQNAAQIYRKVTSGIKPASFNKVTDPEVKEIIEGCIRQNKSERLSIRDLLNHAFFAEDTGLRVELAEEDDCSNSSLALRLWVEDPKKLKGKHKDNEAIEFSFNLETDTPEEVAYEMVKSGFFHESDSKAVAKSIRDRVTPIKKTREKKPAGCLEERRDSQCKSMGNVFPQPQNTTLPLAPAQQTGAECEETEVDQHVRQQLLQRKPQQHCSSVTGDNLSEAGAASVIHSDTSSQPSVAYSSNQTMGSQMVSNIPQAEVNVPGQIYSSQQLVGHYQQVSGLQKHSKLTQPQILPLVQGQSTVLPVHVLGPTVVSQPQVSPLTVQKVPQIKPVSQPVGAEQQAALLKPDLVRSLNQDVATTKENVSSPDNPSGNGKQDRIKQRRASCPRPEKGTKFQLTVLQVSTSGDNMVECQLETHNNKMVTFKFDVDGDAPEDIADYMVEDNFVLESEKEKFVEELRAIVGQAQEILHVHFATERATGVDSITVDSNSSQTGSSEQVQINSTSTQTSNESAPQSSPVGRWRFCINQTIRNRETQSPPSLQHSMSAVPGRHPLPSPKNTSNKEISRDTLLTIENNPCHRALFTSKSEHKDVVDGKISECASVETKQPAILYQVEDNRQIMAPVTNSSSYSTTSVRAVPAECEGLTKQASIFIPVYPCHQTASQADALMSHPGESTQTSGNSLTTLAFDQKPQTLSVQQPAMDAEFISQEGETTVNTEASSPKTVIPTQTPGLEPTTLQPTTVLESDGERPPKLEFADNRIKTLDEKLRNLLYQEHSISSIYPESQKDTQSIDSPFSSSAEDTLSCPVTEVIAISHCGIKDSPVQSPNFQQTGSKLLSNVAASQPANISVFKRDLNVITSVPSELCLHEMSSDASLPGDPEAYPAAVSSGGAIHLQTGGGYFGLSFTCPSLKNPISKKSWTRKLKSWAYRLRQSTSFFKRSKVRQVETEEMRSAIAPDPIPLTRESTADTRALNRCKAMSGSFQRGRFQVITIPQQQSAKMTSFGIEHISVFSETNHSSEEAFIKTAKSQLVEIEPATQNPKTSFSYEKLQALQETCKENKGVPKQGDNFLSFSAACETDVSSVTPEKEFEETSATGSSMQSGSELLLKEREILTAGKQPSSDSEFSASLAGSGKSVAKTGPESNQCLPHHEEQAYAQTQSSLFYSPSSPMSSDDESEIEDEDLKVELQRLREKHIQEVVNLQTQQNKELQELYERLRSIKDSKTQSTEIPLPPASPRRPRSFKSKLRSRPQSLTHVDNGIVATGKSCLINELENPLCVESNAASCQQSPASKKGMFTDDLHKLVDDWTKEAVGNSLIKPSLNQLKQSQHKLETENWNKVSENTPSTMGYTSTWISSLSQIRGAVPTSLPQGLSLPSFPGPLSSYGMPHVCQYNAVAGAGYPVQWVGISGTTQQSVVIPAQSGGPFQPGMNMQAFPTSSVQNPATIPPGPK
Series [17] addresses Serine/threonine-protein kinase TBK1 (Homo sapiens) (UniProt Q9UHD2). Put plainly: Inhibition of recombinant human full length TBK1 at 1 uM using KRRRALS(p)VASLPGL as substrate incubated for 40 mins in presence of [gamma-33P]-ATP by scintillation counting method relative to control.
Series [18] has as its target Protein kinase C epsilon type (Homo sapiens) (UniProt Q02156). Nature of the series: Inhibition of recombinant human PKCepsilon (2 to end residues) at 1 uM using ERMRPRKRQGSVRRRV as substrate incubated for 40 mins in presence of [gamma-33P]-ATP by scintillation counting method relative to control.
The subject of series [19] is HeLa. Put plainly: Inhibition of colony formation in human HeLa cells at 40 to 80 nM incubated for 5 days by crystal violet staining based light microscopy. Format: functional, cell-based. Put shortly:
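4 × 10^3 cells per well were cultured with graded concentrations for 5 days. Cells were then fixed with 20% methanol, stained with 0.5% crystal violet and photographed by light microscopy.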

For series [20], the system named is HeLa. Put plainly: Induction of cell cycle arrest in human HeLa cells assessed as accumulation in G2/M phase at 80 nM incubated for 36 hrs by propidium iodide staining based flow cytometry. Type of series: functional. The procedure, abridged: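 Cells were treated with graded concentrations for 36 h, then fixed overnight in 70% ice-cold ethanol at 4°C and resuspended in PBS. Staining used 50 µg/ml PI plus 5 µg/ml RNase at 37°C for 30 min. DNA content was analysed by FACS to give G0/G1, S and G2/M fractions.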
Background: In flow cytometry, cells or beads pass a laser one at a time.

A further series deals with MDA-MB-231. Nature of the series: Antiproliferative activity against human MDA-MB-231 cells at 40 nM assessed as reduction in cell viability incubated for 48 hrs by EdU staining based laser scanning confocal microscopy. Format: functional. The procedure, abridged:
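Cells, 5×10^4, were seeded in 24-well plates and treated for 48 h. They were then labeled using an EdU Apollo 488 imaging kit with Hoechst 33342 nuclear stain and imaged by laser scanning confocal microscopy. Percent EdU-positive cells = EdU-positive/Hoechst-stained × 100%.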

Structures are written as SMILES. Activity calls are given as the source filed them. The calls are words filed in the database; no cut-off is given here.

Serine/threonine-protein kinase 32A (Homo sapiens), sequence (Q8WU08 whole entry): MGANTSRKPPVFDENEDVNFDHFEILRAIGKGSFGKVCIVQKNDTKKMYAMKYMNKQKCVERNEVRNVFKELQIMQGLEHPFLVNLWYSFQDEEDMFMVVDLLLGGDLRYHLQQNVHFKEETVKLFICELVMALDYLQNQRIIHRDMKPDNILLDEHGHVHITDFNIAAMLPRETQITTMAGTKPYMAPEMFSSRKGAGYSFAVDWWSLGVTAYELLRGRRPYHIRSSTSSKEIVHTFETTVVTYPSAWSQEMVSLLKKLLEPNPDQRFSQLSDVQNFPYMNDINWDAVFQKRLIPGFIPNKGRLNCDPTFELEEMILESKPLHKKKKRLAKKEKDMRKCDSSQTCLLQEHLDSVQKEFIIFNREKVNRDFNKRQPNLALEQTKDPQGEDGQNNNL
Serine/threonine-protein kinase ULK1 (Homo sapiens), sequence (O75385 whole entry, the tested form may be a part): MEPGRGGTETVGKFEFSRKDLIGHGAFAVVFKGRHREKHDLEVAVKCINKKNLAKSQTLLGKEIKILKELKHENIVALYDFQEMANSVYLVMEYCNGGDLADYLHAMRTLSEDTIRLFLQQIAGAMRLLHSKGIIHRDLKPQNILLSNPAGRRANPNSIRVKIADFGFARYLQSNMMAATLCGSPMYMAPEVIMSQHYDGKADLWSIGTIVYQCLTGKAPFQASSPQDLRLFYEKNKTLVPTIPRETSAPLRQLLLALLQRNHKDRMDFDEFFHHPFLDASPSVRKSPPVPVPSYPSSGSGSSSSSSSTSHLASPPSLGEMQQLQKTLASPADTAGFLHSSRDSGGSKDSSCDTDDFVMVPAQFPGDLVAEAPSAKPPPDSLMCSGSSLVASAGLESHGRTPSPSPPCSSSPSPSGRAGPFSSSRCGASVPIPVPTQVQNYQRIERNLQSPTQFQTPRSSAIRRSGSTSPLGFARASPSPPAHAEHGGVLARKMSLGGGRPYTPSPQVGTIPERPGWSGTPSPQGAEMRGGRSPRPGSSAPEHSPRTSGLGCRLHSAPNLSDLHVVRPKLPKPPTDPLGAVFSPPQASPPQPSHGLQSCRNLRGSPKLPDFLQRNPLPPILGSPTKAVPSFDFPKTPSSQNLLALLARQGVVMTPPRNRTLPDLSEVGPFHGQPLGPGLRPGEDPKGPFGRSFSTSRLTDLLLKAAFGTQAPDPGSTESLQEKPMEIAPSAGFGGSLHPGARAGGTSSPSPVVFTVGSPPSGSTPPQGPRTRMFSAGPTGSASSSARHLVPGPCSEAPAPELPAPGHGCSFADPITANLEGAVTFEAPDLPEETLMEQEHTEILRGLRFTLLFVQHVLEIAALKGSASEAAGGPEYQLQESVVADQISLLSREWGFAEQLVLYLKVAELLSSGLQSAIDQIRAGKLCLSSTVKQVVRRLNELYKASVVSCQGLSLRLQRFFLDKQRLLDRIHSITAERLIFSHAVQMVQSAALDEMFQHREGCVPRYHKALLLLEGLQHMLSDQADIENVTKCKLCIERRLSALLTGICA
Serine/threonine-protein kinase TBK1 (Homo sapiens), sequence (Q9UHD2 whole entry): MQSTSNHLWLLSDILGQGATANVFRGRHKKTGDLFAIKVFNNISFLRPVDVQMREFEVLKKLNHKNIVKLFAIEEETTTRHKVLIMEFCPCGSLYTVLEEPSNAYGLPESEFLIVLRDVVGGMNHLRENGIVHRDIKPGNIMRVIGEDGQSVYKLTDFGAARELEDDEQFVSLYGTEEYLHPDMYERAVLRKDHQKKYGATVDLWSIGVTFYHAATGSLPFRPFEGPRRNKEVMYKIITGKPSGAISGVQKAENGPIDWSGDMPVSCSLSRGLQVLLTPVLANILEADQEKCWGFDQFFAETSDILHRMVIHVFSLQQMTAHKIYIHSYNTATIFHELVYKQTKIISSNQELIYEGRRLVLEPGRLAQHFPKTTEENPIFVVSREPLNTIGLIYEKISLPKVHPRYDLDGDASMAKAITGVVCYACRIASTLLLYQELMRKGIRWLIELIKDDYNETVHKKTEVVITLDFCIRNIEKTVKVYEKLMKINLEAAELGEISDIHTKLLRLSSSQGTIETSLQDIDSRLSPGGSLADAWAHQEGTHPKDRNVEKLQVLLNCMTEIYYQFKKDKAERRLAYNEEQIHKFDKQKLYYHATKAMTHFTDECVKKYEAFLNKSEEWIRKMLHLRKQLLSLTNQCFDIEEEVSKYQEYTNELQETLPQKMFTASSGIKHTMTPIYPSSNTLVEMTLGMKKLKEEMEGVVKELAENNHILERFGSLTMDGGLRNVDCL
Casein kinase I isoform gamma-2 (Homo sapiens), sequence (P78368 whole entry, looked up, canonical isoform): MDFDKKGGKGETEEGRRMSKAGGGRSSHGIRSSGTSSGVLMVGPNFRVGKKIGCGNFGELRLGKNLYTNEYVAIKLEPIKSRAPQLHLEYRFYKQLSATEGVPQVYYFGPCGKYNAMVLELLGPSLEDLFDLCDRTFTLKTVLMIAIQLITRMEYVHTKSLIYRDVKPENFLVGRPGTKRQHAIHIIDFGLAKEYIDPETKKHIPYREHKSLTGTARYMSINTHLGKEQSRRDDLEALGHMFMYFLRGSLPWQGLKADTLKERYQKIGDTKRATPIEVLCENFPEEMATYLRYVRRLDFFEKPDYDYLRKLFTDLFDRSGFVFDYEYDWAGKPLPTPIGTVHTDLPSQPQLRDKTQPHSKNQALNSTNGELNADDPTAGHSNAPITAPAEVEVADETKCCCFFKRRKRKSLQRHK

Take `Cc1ccc(NC(=O)C2(C(=O)Nc3ccc(Nc4ncc(F)c(-c5cc(F)c6nc(C)n(C(C)C)c6c5)n4)cc3)CC2)cc1`: the inhibition is 54% in series [1]; 49% in series [3]; 0% in series [5]; 79% in [8]; 65% in series [9]; 12% in [10]. Besides, the inhibition in series [11] is 0%; in [12] it was 0%; in series [13], 3%; in [14], 0%; in [15], 0%; in [16], 17%. For the same molecule, the inhibition in series [17] stood at 9%; in series [18], 16%. For the same molecule, the Activity result in series [2] and in series [4] was “Non-Toxic” throughout. For the same molecule, in series [6], the AUC(0-t) amounted to 10000 ng·h/mL. Moreover, the AUMCt in [7] is 17 mg/L.hr. In the series with HeLa [19], the inhibition result is “Active”.

As to `COc1cc2nccc(Oc3ccc(NC(=O)C4(C(=O)Nc5ccc(F)cc5)CC4)cc3)c2cc1OC` [CABOZANTINIB], the result in the series with HeLa [20] was Active. Besides, in the series with MDA-MB-231, the inhibition entry was “Active”.

A word on the inhibition: it is the share of the control response that was lost under treatment. A word on the AUC(0-t): it is exposure summed from dosing to a finite time, without extrapolation to infinity. Read a low AUC(0-t) as less exposure.
